Laboratory results: ChEMBL document CHEMBL3608261, “Metabolically programmed iron chelators” (Bioorg Med Chem, 2015)
Values belong to the compound of their own block, whether it stands above or below them.

Legend:
[1] = system: Sapajus apella; experiment: Iron clearing efficiency in bile duct cannulated Cebus apella assessed as clearance of iron at 150 umol/kg, po measured at 3 hrs intervals for up to 48 hrs relative to control; format: functional
[2] = system: Sapajus apella; experiment: Iron clearing efficiency in bile duct cannulated Cebus apella assessed as clearance of iron in feces at 150 umol/kg, po measured at 3 hrs intervals for up to 48 hrs relative to control; format: functional
[3] = system: Sapajus apella; experiment: Iron clearing efficiency in bile duct cannulated Cebus apella assessed as clearance of iron in urine at 150 umol/kg, po measured at 3 hrs intervals for up to 48 hrs relative to control; format: functional
[4] = system: Rattus norvegicus; experiment: Drug metabolism in Sprague-Dawley rat heart assessed as (S)-4'-(HO)-DADFT-PEAA level at 300 umol/kg, sc up to 8 hrs by HPLC analysis; format: ADME, organism-based; settings: in vivo
Summary of the method: (§1)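 Male Sprague-Dawley rats (250–350 g) got a single sc dose of the monosodium salt at 300 µmol/kg, n=3 per time point. They were killed with CO2 at 0.5, 1, 2, 4 and 8 h. Citrated cardiac-puncture blood was spun to plasma, and liver, kidney, heart and pancreas were frozen. Tissue was homogenized 1:1 in water, given a methanol rinse, held 30 min at −20 °C, centrifuged and filtered. Read-out was reversed-phase HPLC, UV 310 nm.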

[5] = system: Rattus norvegicus; experiment: Drug metabolism in Sprague-Dawley rat pancreas assessed as (S)-4'-(HO)-DADFT-PEAA level at 300 umol/kg, sc up to 8 hrs by HPLC analysis; format: ADME, organism-based; settings: in vivo; summary of the method: as §1
[6] = system: Rattus norvegicus; experiment: Drug metabolism in Sprague-Dawley rat plasma assessed as (S)-4'-(HO)-DADFT-PEAA level at 300 umol/kg, sc after 8 hrs by HPLC analysis; format: ADME, organism-based; settings: in vivo; summary of the method: as §1
[7] = system: Sapajus apella; experiment: Iron clearing efficiency in bile duct cannulated Cebus apella assessed as clearance of iron in bile at 75 umol/kg, po measured at 3 hrs intervals for up to 48 hrs relative to control; format: functional
[8] = system: Rattus norvegicus; experiment: Iron clearing efficiency in bile duct cannulated Sprague-Dawley rat assessed as clearance of iron in urine at 300 umol/kg, po measured at 3 hrs intervals for up to 48 hrs relative to control; format: functional
[9] = system: Rattus norvegicus; experiment: Iron clearing efficiency in bile duct cannulated Sprague-Dawley rat assessed as clearance of iron in bile at 300 umol/kg, po measured at 3 hrs intervals for up to 48 hrs relative to control; format: functional
Summary of the method: (§2)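 Non-iron-overloaded male Sprague-Dawley rats (400–450 g) with cannulated bile ducts received 300 µmol/kg po or sc. […] Bile was sampled every 3 h for up to 48 h and urine at 24 h intervals. ICE = (treated minus control iron excretion) / theoretical output (2:1 ligand:Fe) × 100 over 48 h. Mean ± SEM.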

[10] = system: Sapajus apella; experiment: Iron clearing efficiency in bile duct cannulated Cebus apella assessed as clearance of iron in urine at 75 umol/kg, po […] relative to control; format: functional
[11] = system: Rattus norvegicus; experiment: Drug metabolism in Sprague-Dawley rat kidney assessed as (S)-4'-(HO)-DADFT-PEAA level at 300 umol/kg, sc up to 8 hrs by HPLC analysis; format: ADME, organism-based; settings: in vivo; summary of the method: as §1
[12] = system: Rattus norvegicus; experiment: Iron clearing efficiency in bile duct cannulated Sprague-Dawley rat assessed as clearance of iron in bile at 300 umol/kg, sc measured at 3 hrs intervals for up to 48 hrs relative to control; format: functional; summary of the method: as §2
[13] = species: Rattus norvegicus; experiment: Iron clearing efficiency in bile duct cannulated Sprague-Dawley rat assessed as […] for up to 48 hrs relative to control; format: functional, Urine
[14] = system: Sapajus apella; experiment: Iron clearing efficiency in bile duct cannulated Cebus apella assessed as clearance of iron in bile at 75 umol/kg, sc measured at 3 hrs intervals for up to 48 hrs relative to control; format: functional
[15] = system: Sapajus apella; experiment: Iron clearing efficiency in bile duct cannulated Cebus apella assessed as clearance of iron in urine at 75 umol/kg, sc […] relative to control; format: functional
[16] = system: Rattus norvegicus; experiment: Iron clearing efficiency in bile duct cannulated Sprague-Dawley rat assessed as clearance of iron at 300 umol/kg, po measured at 3 hrs intervals for up to 48 hrs relative to control; format: functional; summary of the method: as §2
[17] = Performance ratio, ratio of iron clearing efficiency in […] at 75 umol/kg, po to iron clearing efficiency in bile duct cannulated Sprague-Dawley rat at 300 umol/kg, po; format: functional
Summary of the method: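 Performance ratio = mean ICE in iron-overloaded Cebus apella (75 µmol/kg) divided by mean ICE in bile duct-cannulated rats (300 µmol/kg), by the same route.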

[18] = Drug metabolism in Sprague-Dawley rat plasma assessed as parent compound level at 300 umol/kg, sc after 0.5 hrs by HPLC analysis; format: ADME, organism-based; settings: read-out: Stability
Summary of the method: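 Rats (male Sprague-Dawley, 250–350 g) were dosed sc once with the monosodium salt, 300 µmol/kg, three animals per time point up to 8 h. Plasma came from citrated cardiac blood; liver was frozen after CO2 euthanasia. Parent and metabolites were quantified by HPLC with UV at 310 nm against linear calibration curves (detection limit 0.25 µM, linear 1–1000 µM). Data are means.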

[19] = system: Sapajus apella; experiment: Iron clearing efficiency in […] Cebus apella assessed as clearance of iron in feces at 75 umol/kg, po […] relative to control; format: functional
Summary of the method: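 Cebus apella monkeys (3.5–6.5 kg) were iron-overloaded with intravenous iron dextran to about 500 mg Fe/kg, reaching serum transferrin saturation of 70–80%. At least 60 days elapsed before use. Chelator was given at 75 µmol/kg po or sc, with the same animals dosed by both routes. Feces and urine were collected at 24 h intervals from 4 days before to 5 days after dosing, and iron was measured by flame absorption spectroscopy. ICE = 2-day post-drug output minus 4-day mean baseline, divided by theoretical output (2:1 ligand:Fe), as %. Mean ± SEM.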

[20] = system: Rattus norvegicus; experiment: Drug metabolism in Sprague-Dawley rat liver assessed as (S)-4'-(HO)-DADFT level at 300 umol/kg, sc after 8 hrs; format: ADME, organism-based; settings: in vivo
[21] = system: Rattus norvegicus; experiment: Drug metabolism in Sprague-Dawley rat liver assessed as (S)-4'-(HO)-DADFT-PEA level at 300 umol/kg, sc up to 8 hrs by HPLC analysis; format: ADME, organism-based; settings: in vivo; summary of the method: as §1
[22] = system: Rattus norvegicus; experiment: Drug metabolism in Sprague-Dawley rat plasma assessed as (S)-4'-(HO)-DADFT-PEA level at 300 umol/kg, sc up to 8 hrs by HPLC analysis; format: ADME, organism-based; settings: in vivo; summary of the method: as §1
[23] = system: Rattus norvegicus; experiment: Drug metabolism in Sprague-Dawley rat kidney assessed as (S)-4'-(HO)-DADFT-PEA level at 300 umol/kg, sc up to 8 hrs by HPLC analysis; format: ADME, organism-based; settings: in vivo; summary of the method: as §1
[24] = system: Rattus norvegicus; experiment: Drug metabolism in Sprague-Dawley rat heart assessed as (S)-4'-(HO)-DADFT-PEA level at 300 umol/kg, sc up to 8 hrs by HPLC analysis; format: ADME, organism-based; settings: in vivo; summary of the method: as §1
[25] = system: Rattus norvegicus; experiment: Drug metabolism in Sprague-Dawley rat pancreas assessed as (S)-4'-(HO)-DADFT-PEA level at 300 umol/kg, sc up to 8 hrs by HPLC analysis; format: ADME, organism-based; settings: in vivo; summary of the method: as §1
[26] = system: Rattus norvegicus; experiment: Drug metabolism in Sprague-Dawley rat liver assessed as (S)-4'-(HO)-DADFT-PEAA level at 300 umol/kg, sc up to 8 hrs by HPLC analysis; format: ADME, organism-based; settings: in vivo; summary of the method: as §1
[27] = system: Rattus norvegicus; experiment: Drug metabolism in Sprague-Dawley rat plasma assessed as (S)-4'-(HO)-DADFT-PEAA level at 300 umol/kg, sc up to 8 hrs by HPLC analysis; format: ADME, organism-based; settings: in vivo; summary of the method: as §1
[28] = system: Sapajus apella; experiment: Iron clearing efficiency in bile duct cannulated Cebus apella assessed as clearance of iron in feces at 150 umol/kg, sc measured at 3 hrs intervals for up to 48 hrs relative to control; format: functional
[29] = system: Rattus norvegicus; experiment: Iron clearing efficiency in bile duct cannulated Sprague-Dawley rat assessed as clearance of iron in urine at 150 umol/kg, sc measured at 3 hrs intervals for up to 48 hrs relative to control; format: functional
[30] = system: Sapajus apella; experiment: Iron clearing efficiency in bile duct cannulated Cebus apella assessed as clearance of iron in urine at 150 umol/kg, sc measured at 3 hrs intervals for up to 48 hrs relative to control; format: functional
[31] = system: Rattus norvegicus; experiment: Iron clearing efficiency in bile duct cannulated Sprague-Dawley rat assessed as clearance of iron at 150 umol/kg, sc measured at 3 hrs intervals for up to 48 hrs relative to control

SMILES: C[C@]1(C(=O)O)CSC(c2cccc(O)c2O)=N1
Activity [1]: 23.1%
Activity [2]: 83%
Activity [3]: 17%

Drug metabolism [4]: metabolite_detected
Drug metabolism [5]: metabolite_detected
Drug metabolism [6]: metabolite_notdetected
Drug metabolism [11]: metabolite_detected
SMILES: C[C@]1(C(=O)O)CSC(c2ccc(OCCOCCO)cc2O)=N1
Activity [7]: 54%
Activity [8]: 2%
Activity [9]: 98%
Activity [10]: 46%

SMILES: C[C@]1(C(=O)O)CSC(c2ccc(OCC(=O)O)cc2O)=N1
Activity [7]: 60%
Activity [8]: 11%
Activity [9]: 89%
Activity [10]: 40%

SMILES: C[C@]1(C(=O)[O-])CSC(c2ccc(OCCCC(=O)O)cc2O)=N1.[Na+]
Activity [12]: 95%
Activity [13]: 5%
Activity [14]: 78%
Activity [15]: 22%

SMILES: COc1ccc(C2=N[C@@](C)(C(=O)O)CS2)c(O)c1
Activity [16]: 6.6%

SMILES: C[C@]1(C(=O)[O-])CSC(c2ccc(OCCOCC(=O)O)cc2O)=N1.[Na+]
Activity [12]: 99%
Activity [13]: 1%
Activity [14]: 84%
Activity [15]: 16%

SMILES: COCCOCCOc1ccc(C2=N[C@@](C)(C(=O)[O-])CS2)c(O)c1.[Na+]
Activity [10]: 17%

SMILES: C[C@]1(C(=O)O)CSC(c2ccc(OCCCCCC(=O)O)cc2O)=N1
Activity [7]: 82%
Activity [8]: 6%
Activity [9]: 94%
Activity [10]: 18%

SMILES: COCCOCCOCCOc1ccc(C2=N[C@@](C)(C(=O)O)CS2)c(O)c1
Activity [16]: 5.5%

SMILES: COCCOCCOCCOc1cccc(C2=N[C@@](C)(C(=O)O)CS2)c1O [DEFERITAZOLE]
Activity [1]: 23%
Activity [2]: 95%
Activity [3]: 5%

SMILES: COCCCCCCOc1ccc(C2=N[C@@](C)(C(=O)O)CS2)c(O)c1
Activity [8]: 1%
Activity [9]: 99%

SMILES: C[C@]1(C(=O)[O-])CSC(c2ccc(OCCCCCC(=O)O)cc2O)=N1.[Na+]
Activity [12]: 96%
Activity [13]: 4%
Activity [14]: 69%
Activity [15]: 31%
Ratio [17]: 1.2

SMILES: C[C@]1(C(=O)O)CSC(c2ccc(OCCOCC(=O)O)cc2O)=N1
Activity [7]: 51%
Activity [8]: 0%
Activity [9]: 100%
Activity [10]: 49%

SMILES: C[C@]1(C(=O)O)CSC(c2ccc(OCCCC(=O)O)cc2O)=N1
Activity [7]: 97%
Activity [8]: 11%
Activity [9]: 89%
Activity [10]: 3%

SMILES: C[C@]1(C(=O)[O-])CSC(c2ccc(OCC(=O)O)cc2O)=N1.[Na+]
Activity [12]: 94%
Activity [14]: 53%
Activity [15]: 47%

Drug metabolism [4]: metabolite_notdetected
Drug metabolism [5]: metabolite_notdetected
remaining at 0.5 h [18]: 95%
Drug metabolism [20]: metabolite_notdetected
Drug metabolism [21]: metabolite_detected
Drug metabolism [22]: metabolite_detected
Drug metabolism [23]: metabolite_detected
Drug metabolism [24]: metabolite_detected
Drug metabolism [25]: metabolite_detected
Drug metabolism [26]: metabolite_notdetected
Drug metabolism [27]: metabolite_notdetected
Drug metabolism [11]: metabolite_notdetected
SMILES: COCCOCCOc1ccc(C2=N[C@@](C)(C(=O)O)CS2)c(O)c1 [SP-420]
Activity [8]: 3%
Activity [9]: 97%
Activity [19]: 93%

SMILES: CC(=O)N(O)CCCCCNC(=O)CCC(=O)N(O)CCCCCNC(=O)CCC(=O)N(O)CCCCCN [DEFEROXAMINE]
Activity [28]: 45%
Activity [29]: 26%
Activity [30]: 55%
Activity [31]: 74%
